Measured values collected from several papers.
Compare with care: the assays were run in different laboratories.
Target: NUAK family SNF1-like kinase 2 (NUAK2, Homo sapiens, UniProt Q9H093)
Sequence (Q9H093 1-628, as in one of the studies): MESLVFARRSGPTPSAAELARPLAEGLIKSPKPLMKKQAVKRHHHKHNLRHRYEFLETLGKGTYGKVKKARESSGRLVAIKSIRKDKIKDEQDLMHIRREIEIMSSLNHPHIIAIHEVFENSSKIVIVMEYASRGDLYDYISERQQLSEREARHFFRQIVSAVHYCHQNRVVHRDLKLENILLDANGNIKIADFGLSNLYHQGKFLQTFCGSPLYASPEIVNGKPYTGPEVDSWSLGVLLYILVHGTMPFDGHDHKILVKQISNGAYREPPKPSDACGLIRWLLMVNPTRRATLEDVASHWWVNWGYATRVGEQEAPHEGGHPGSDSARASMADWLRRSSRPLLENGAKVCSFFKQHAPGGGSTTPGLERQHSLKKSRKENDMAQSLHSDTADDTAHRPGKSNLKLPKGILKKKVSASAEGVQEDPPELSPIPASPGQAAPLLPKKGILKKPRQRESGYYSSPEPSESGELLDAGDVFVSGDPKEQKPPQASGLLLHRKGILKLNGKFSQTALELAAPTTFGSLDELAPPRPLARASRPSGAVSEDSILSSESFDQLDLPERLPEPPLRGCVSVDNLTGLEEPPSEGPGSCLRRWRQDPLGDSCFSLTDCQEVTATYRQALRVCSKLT

Structure (SMILES) | read-out | action | technique | concentration | measurement | result
CCCCC(=O)Nc1ccc(-c2ccc3ncn(CCC)c(=O)c3c2)cn1 | binding |  | competition with immobilised ligand | 0.5 µM | remaining binding | 97%
Cc1cc(O)c(-c2ccc([C@@H](C)CN(C)C)cc2)c2c1[nH]c(=O)c1sccc12 | enzyme activity | inhibitor |  | 0.1 µM | inhibition | 3.81%
N#Cc1ccc(NC(=O)Nc2ccccc2)cc1 | cell-free assay |  | competition with immobilised ligand | 25 µM | remaining binding | 77%
CN1CCN(C(=O)c2ccc(NC(=O)Nc3ccc(N(C)c4ccnc(Nc5ccc(CS(C)(=O)=O)cc5)n4)cc3)cc2)CC1 | binding |  |  | 1 µM | remaining binding | 39%
C[C@]1(O)CCCN(c2nc(Nc3ccc(S(=O)(=O)N[C@H]4CC[C@H](CN5CCN(c6ccc(C7CCC(=O)NC7=O)cc6F)CC5)CC4)cc3Cl)ncc2C(F)(F)F)C1 (stereo partly drawn) | binding |  | competition with immobilised ligand | 1 µM | remaining binding | 49%
COc1ccc2oc(-c3ccc4nc(N)oc4c3)c/c(=N\c3ccccc3NC(=O)CCN)c2c1 | binding |  |  | 1 µM | remaining binding | 93%
CC(C)S(=O)(=O)c1ccc2nccc(Nc3ccc4sc(C5CCCC5)nc4c3)c2c1 | enzyme activity | inhibitor |  | 1 µM | activity vs control | 121%
CO[C@@H]1[C@H](N(C)C(=O)c2ccccc2)C[C@H]2O[C@]1(C)n1c3ccccc3c3c4c(c5c6ccccc6n2c5c31)C(=O)NC4 | enzyme activity | inhibitor |  | 1 µM | inhibition | 99%
CNS(=O)(=O)c1ccc(Nc2ncc(C(F)(F)F)c(N3CCC[C@](C)(O)C3)n2)c(C)c1 | binding |  | competition with immobilised ligand | 1 µM | remaining binding | 3.9%
C[C@H]1CC[C@H](n2c3cnccc3c3cnc(Nc4ccc5c(n4)CCN(C(=O)CO)C5)nc32)CC1 | cell-free assay |  |  | 1 µM | remaining signal | 34%
C1=C/COCc2cc(ccc2OCCN2CCCC2)Nc2nccc(n2)-c2cccc(c2)COC/1 | cell-free assay |  |  | 0.1 µM | remaining signal | 13%
C=CC(=O)N1CCC([C@@H]2CCNc3c(C(N)=O)c(-c4ccc(Oc5ccccc5)cc4)nn32)CC1 | enzyme activity | inhibitor |  | 1 µM | inhibition | 24%
